These results are taken from ChEMBL document CHEMBL1139290, “Design, synthesis, and pharmacological and pharmacokinetic evaluation of 3-phenyl-5-pyridyl-1,2,4-triazole derivatives as xanthine oxidoreductase inhibitors” (Bioorg Med Chem Lett, 2009).

pIC50: −log10 of the molar value.

A word on the inhibition: it is the drop in the measured response relative to a control, in per cent. Broadly, the pIC50 is −log10 of the IC50, conventionally taken in molar units. A word on the half-life: it is the time in which the quantity being followed falls by half. By Cmax is commonly meant the peak of the concentration-time curve.

One series deals with CYP3A4 (Homo sapiens, UniProt P08684). Kind of series: Inhibition of human CYP3A4 at 10 uM. It counts as ADME.
Series [1] deals with Xanthine dehydrogenase/oxidase (Bos taurus, UniProt P80457). The series is described as follows: Inhibition of bovine milk xanthine oxidoreductase. A digest of the protocol: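 Bovine milk XO (2 mU/mL) with 15 µM xanthine in 50 mM phosphate buffer, pH 7.4, at 25 °C, with or without compound. Uric acid formation read as absorbance rise at 292 nm. Initial rate taken from 0 to 2.5 min and used for IC50.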

Series [2] is described as follows: Half life in rat at 3 mg/kg, po. Type of series: ADME, organism-based. Details: dose 3 mg/kg, route oral; call rule not given here. The conditions noted are these: in vivo. Put shortly: (§1)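 Compounds given orally to rats; blood taken from the jugular vein at set times and centrifuged to plasma. Plasma aliquots were mixed with acetonitrile containing an internal standard, then centrifuged.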

Series [3] can be described thus: Cmax in rat at 3 mg/kg, po. It counts as ADME, organism-based. Details: dose 3 mg/kg, route oral. To be noted: in vivo. Put shortly:
as §1

Series [4] concerns Rattus norvegicus. Kind of series: Reduction of uric acid level in rat serum at 0.3 mg/kg, po after 6 hrs by phosphotungstic acid method. It counts as functional. On the set-up: scale not given: the % may be the effect or the level left. A digest of the protocol:
(§2)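 Rats dosed orally. Blood drawn from the orbital sinus 6 h post-dose, clotted 1 h at room temperature and centrifuged. Serum uric acid measured by the phosphotungstic acid method.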

A further series has as its target Cytochrome P450 2C19 (Homo sapiens, UniProt P33261). Kind of series: Inhibition of human CYP2C19. Type of series: ADME.
Series [5] is described as follows: Cmax in rat at 1 mg/kg, po. Details: dose 1 mg/kg, route oral. The conditions noted are these: in vivo. Type of series: ADME, organism-based. Put shortly:
as §1

A further series concerns the target Cytochrome P450 2C9 (Homo sapiens, UniProt P11712). Kind of series: Inhibition of human CYP2C9. It counts as ADME.
The next series has as its target Cytochrome P450 2D6 (Homo sapiens, UniProt P10635). The series is described as follows: Inhibition of human CYP2D6. Type of series: ADME.
A further series deals with T1, Cytochrome P450 1A2 (Homo sapiens, UniProt P05177).
T1 sequence (P05177 whole entry): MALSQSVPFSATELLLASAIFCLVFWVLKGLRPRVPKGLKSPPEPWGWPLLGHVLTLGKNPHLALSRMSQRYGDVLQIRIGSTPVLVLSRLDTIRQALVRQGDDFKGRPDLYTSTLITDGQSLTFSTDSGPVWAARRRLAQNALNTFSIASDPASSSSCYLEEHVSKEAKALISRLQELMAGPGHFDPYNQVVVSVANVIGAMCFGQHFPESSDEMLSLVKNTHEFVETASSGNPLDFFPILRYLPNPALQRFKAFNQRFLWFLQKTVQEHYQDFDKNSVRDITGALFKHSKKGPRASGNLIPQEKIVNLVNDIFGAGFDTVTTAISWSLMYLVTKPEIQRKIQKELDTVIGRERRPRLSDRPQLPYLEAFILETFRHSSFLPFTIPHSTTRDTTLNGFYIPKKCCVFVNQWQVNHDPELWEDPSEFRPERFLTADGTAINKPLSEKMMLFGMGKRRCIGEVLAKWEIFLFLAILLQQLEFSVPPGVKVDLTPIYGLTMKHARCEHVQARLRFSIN
The series is described as follows: Inhibition of human CYP1A2. It counts as ADME.

Series [6] deals with Rattus norvegicus. The series is described as follows: Reduction of uric acid level in rat serum at 1 mg/kg, po after 6 hrs by phosphotungstic acid method. It counts as functional. Details: scale not given: the % may be the effect or the level left. Put shortly: as §2

Sequence of CYP3A4 (P08684 whole entry): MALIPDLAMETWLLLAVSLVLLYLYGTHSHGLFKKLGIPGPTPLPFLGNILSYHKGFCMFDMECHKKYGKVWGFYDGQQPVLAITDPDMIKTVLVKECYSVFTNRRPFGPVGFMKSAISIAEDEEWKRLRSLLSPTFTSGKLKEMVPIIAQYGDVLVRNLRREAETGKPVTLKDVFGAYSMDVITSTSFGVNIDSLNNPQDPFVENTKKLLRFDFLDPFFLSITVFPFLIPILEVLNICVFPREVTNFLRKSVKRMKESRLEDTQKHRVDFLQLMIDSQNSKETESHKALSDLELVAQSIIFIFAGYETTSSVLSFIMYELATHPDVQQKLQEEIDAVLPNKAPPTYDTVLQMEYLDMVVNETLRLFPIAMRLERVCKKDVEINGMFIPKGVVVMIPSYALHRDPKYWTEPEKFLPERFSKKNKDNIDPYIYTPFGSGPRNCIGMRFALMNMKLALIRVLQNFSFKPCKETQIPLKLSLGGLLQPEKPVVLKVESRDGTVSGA
Sequence of Xanthine dehydrogenase/oxidase (P80457 whole entry): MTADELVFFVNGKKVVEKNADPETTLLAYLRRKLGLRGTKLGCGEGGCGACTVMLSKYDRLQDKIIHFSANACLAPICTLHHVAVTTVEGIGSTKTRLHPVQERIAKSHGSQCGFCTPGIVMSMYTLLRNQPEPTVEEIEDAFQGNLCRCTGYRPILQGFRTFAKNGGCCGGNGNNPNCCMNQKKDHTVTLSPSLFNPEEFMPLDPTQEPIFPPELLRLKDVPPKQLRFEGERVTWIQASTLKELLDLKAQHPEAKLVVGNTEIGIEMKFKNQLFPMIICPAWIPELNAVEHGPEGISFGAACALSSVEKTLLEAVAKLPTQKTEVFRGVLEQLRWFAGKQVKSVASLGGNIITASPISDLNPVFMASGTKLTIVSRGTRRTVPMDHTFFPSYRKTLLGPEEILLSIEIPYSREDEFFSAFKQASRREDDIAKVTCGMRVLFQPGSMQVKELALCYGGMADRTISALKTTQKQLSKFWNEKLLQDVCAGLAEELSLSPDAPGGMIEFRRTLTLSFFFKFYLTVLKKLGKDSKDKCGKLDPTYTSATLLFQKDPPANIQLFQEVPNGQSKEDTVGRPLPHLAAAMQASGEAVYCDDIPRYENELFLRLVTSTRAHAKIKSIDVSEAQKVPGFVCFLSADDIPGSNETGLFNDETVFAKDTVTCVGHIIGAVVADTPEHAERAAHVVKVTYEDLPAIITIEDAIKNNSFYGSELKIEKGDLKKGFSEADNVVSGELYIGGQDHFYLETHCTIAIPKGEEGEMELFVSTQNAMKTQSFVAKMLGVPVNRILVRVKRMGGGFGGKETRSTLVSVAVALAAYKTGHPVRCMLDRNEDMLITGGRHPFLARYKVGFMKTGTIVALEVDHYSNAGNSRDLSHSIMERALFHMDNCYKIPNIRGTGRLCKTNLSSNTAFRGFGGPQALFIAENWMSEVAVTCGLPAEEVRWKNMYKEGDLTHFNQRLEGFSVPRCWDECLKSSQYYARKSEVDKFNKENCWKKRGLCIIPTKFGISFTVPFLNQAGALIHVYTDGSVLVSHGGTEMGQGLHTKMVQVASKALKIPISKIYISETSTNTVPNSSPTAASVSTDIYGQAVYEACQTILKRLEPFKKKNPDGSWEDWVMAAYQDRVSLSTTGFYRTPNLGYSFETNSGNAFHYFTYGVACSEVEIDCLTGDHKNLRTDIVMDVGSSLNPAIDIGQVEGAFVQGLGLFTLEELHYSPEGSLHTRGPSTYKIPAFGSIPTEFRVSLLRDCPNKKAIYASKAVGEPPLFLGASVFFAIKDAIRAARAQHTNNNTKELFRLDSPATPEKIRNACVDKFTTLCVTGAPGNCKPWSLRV
Sequence of Cytochrome P450 2D6 (P10635 whole entry): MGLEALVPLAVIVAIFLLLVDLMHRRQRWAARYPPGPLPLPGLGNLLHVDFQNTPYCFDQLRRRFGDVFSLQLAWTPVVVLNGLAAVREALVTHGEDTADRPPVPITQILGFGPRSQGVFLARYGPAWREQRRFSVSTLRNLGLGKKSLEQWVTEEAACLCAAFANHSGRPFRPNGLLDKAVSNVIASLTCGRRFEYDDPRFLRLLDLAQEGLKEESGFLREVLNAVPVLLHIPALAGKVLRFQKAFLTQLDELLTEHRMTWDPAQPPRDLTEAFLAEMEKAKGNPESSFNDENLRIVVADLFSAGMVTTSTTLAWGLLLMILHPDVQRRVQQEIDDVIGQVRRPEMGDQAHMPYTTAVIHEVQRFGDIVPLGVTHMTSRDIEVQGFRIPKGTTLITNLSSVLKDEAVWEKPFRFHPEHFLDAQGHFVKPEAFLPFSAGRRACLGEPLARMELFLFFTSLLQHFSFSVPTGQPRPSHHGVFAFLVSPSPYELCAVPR
Sequence of Cytochrome P450 2C9 (P11712 whole entry): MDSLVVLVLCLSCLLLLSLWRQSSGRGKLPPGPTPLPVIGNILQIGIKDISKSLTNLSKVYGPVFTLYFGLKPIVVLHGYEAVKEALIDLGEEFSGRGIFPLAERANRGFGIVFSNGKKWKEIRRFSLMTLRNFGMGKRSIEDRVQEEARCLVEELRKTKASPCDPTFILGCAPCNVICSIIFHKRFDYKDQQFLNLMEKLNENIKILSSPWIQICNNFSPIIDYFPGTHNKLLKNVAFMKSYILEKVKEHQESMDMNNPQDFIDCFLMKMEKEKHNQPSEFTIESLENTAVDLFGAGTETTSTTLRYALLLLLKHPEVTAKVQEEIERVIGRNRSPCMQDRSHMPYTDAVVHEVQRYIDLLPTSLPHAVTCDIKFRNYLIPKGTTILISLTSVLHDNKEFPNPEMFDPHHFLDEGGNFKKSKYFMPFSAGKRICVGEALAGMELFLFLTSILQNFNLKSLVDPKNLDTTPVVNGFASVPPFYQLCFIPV
Sequence of Cytochrome P450 2C19 (P33261 whole entry): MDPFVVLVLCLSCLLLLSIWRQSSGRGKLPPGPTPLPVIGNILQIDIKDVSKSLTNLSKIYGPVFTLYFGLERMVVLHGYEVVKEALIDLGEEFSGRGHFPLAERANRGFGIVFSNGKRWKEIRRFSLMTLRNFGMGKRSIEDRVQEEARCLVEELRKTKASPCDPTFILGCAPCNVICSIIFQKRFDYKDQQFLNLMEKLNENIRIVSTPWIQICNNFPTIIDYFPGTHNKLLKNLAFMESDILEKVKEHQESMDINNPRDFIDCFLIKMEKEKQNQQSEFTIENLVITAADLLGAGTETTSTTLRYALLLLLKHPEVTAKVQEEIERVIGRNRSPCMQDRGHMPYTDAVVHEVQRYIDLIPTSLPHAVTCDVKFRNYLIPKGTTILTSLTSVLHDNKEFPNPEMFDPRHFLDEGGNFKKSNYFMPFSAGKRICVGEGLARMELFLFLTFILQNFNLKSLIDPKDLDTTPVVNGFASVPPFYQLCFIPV

`COCCOCCOc1ccc(-c2nc(-c3ccnc(C)c3)n[nH]2)cc1C#N`: the inhibition at 10 µM against CYP3A4 was -6.7%. The pIC50 in series [1] was 7.51. Further, the half-life in [2] is 58.2 min. This compound displayed a Cmax in series [3] of 712 ng/mL. Also, the Activity with Rattus norvegicus [4] amounted to 52%.

In series [1], `CC(C)COc1ccc(NC(=O)C(=O)O)cc1Cl` showed a pIC50 of 5.14.

With `Cc1cc(-c2nnc(-c3ccc(OCC(C)C)c([N+](=O)[O-])c3)[nH]2)cc(Cl)n1`, the inhibition at 10 µM at CYP3A4 came to 10.9%. The pIC50 in [1] was under 5.00.

Turning to `CC(C)COc1ccc(-c2n[nH]c(-c3ccncc3)n2)cc1[N+](=O)[O-]`, the inhibition at 10 µM against CYP3A4 is 80.9%. The Activity result is “Active” on Cytochrome P450 2C19; “Active” at Cytochrome P450 2C9; “Active” on Cytochrome P450 2D6; “Active” on Cytochrome P450 1A2; 33.7% in the series with Rattus norvegicus [4]. This compound also yielded a Cmax in [5] of 13.8 ng/mL. In series [1], the pIC50 is 8.43.

Take `COCCOc1ccc(-c2nc(-c3ccnc(C)c3)n[nH]2)cc1C#N`: in series [1], the pIC50 was 7.19. Besides, the Activity in the series with Rattus norvegicus [4] was 36.5%.

In turn, `Cc1cc(-c2nnc(-c3ccc(OCC(C)C)c(C(=O)O)c3)[nH]2)ccn1` gave a negative-log IC50 (pIC50) in series [1] of under 5.00.

For the compound `Cc1cc(-c2nc(-c3ccc(OCC(C)C)c([N+](=O)[O-])c3)n[nH]2)ccn1`, the inhibition at 10 µM on CYP3A4 was 7.7%. Further, the Cmax in [5] came out at 7.8 ng/mL. Besides, the pIC50 in series [1] is 8.00. In addition, in the series with Rattus norvegicus [4], the Activity worked out at 39.1%.

`COCOc1ccc(-c2nc(-c3ccnc(C)c3)n[nH]2)cc1C#N` had a pIC50 in [1] of 7.62. In the series on Rattus norvegicus [4], the Activity is 27%.

`COc1cc(-c2n[nH]c(-c3ccc(OCC(C)C)c([N+](=O)[O-])c3)n2)ccn1`: the inhibition at 10 µM against CYP3A4 turned out to be 6.4%. For the same compound, the pIC50 in [1] was under 5.00.

In series [1], `CCCCOCCOCCOc1ccc(-c2nc(-c3ccnc(C)c3)n[nH]2)cc1C#N` showed a pIC50 of 7.59. Besides, in the series with Rattus norvegicus [4], the Activity turned out to be 10.1%.

As to `Cc1cc(-c2n[nH]c(-c3ccc(OCC4COC(C)(C)O4)c(C#N)c3)n2)ccn1` (stereo not given), the pIC50 in [1] was 7.22. The Activity in the series with Rattus norvegicus [4] is 27.9%.

In series [1], `Cc1cc(-c2nnc(-c3ccc(OCC(=O)O)c(C#N)c3)[nH]2)ccn1` had a pIC50 of 6.96.

`CC(C)COc1ccc(NC(=O)Nc2ccncc2)cc1[N+](=O)[O-]`: the pIC50 in series [1] is 7.82. Also, in the series on Rattus norvegicus [4], the Activity is -3.2%.

On to `CCOC(=O)c1cc(-c2nc(-c3ccnc(C)c3)n[nH]2)ccc1OCC(C)C`, for which, in series [1], the pIC50 is 7.70. The Activity in the series with Rattus norvegicus [4] is recorded as 42.4%.

In the case of `CC(C)COc1ccc(-c2nc(-c3ccccn3)n[nH]2)cc1[N+](=O)[O-]`, the pIC50 in [1] is under 5.00.

`Cc1cc(-c2nc(-c3ccc(OCC(C)C)c(C#N)c3)n[nH]2)ccn1`: the inhibition at 10 µM at CYP3A4 was determined as 16.8%. For the same compound, the Cmax amounted to 4.5 ng/mL in series [5] and 16.7 ng/mL in series [3]. In series [1], this compound had a pIC50 of 7.77. The half-life in series [2] was 22.2 min. The Activity with Rattus norvegicus [4] came to 46%.

As for `Cc1cc(-c2n[nH]c(-c3ccc(OCCO)c(C#N)c3)n2)ccn1`, the pIC50 in [1] is 7.40. In the series with Rattus norvegicus [4], the Activity came to 10.9%.

On to `CC(C)COc1ccc(-c2nc(-c3ccnc(Cl)c3)n[nH]2)cc1[N+](=O)[O-]`, for which the inhibition at 10 µM at CYP3A4 amounted to 7.1%. Moreover, the Activity in the series on Rattus norvegicus [6] came to 40.6%.

On to `CC(C)COc1ccc(-c2nc(-c3cccnc3)n[nH]2)cc1[N+](=O)[O-]`, for which the inhibition at 10 µM at CYP3A4 came to 18.2%. Moreover, the pIC50 in series [1] was 5.23.

In [1], `Cc1cc(-c2n[nH]c(-c3ccc(OCCOCCOCCCl)c(C#N)c3)n2)ccn1` gave a pIC50 of 7.68. In series [2], this compound showed a half-life of 31.2 min. In [3], this compound returned a maximum concentration (Cmax) of 684 ng/mL. Besides, the Activity in the series with Rattus norvegicus [4] was 40.7%.

Turning to `COCCOCOc1ccc(-c2nc(-c3ccnc(C)c3)n[nH]2)cc1C#N`, the inhibition at 10 µM on CYP3A4 came to 16.5%. Further, in [1], the pIC50 is 7.62. For the same compound, the half-life in [2] was 27 min. Further, the concentration in series [3] peaked (Cmax) at 360 ng/mL. The Activity in the series with Rattus norvegicus [4] is listed as 40%.

In series [1], `Cc1cc(-c2n[nH]c(-c3ccc(O)c(C#N)c3)n2)ccn1` gave a pIC50 of 7.37. For the same compound, the Activity in the series on Rattus norvegicus [4] is reported as -8.2%.
